Source: ChEMBL document CHEMBL4130549, “Synthesis and bioactivities study of new antibacterial peptide mimics: The dialkyl cationic amphiphiles” (Eur J Med Chem, 2018)
Active and inactive are the calls of the source. No cut-off for these calls is given here.

Assays:
Staphylococcus aureus [1] = experiment: Antibacterial activity against methicillin-resistant Staphylococcus aureus isolate M4 after 16 to 20 hrs by broth microdilution method; assay type: functional
Summary of the method: (§1)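 CLSI broth microdilution in cation-adjusted Mueller-Hinton broth. A 4-6 h culture was diluted to about 10⁶ CFU/mL and mixed 1:1 with twofold compound dilutions (256–0.5 µg/mL before mixing) prepared from aqueous stocks. Plates were incubated at 37 °C for 16-20 h. Each concentration was tested in duplicate, and the experiment was repeated at least twice.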

Klebsiella pneumoniae [2] = experiment: Antibacterial activity against carbapenemase-producing Klebsiella pneumoniae isolate K8 after 16 to 20 hrs by broth microdilution method; assay type: functional
Summary of the method: (§2)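 Broth microdilution per CLSI in cation-adjusted Mueller-Hinton broth; 4-6 h cultures (~10⁸ CFU/mL) diluted to ~10⁶ CFU/mL and mixed 1:1 with twofold dilutions of water-dissolved compound (256 to 0.5 µg/mL). Incubated 16-20 h at 37 °C; MIC read visually. Each concentration run in duplicate, whole experiment repeated at least twice. MRSA, KPC and NDM-1 strains were clinical isolates.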

Staphylococcus aureus [3] = experiment: Antibacterial activity against methicillin-resistant Staphylococcus aureus isolate M8 after 16 to 20 hrs by broth microdilution method; assay type: functional; summary of the method: as §1
Staphylococcus aureus [4] = experiment: Antibacterial activity against methicillin-resistant Staphylococcus aureus isolate M2 after 16 to 20 hrs by broth microdilution method; assay type: functional; summary of the method: as §1
Staphylococcus aureus [5] = experiment: Antibacterial activity against Staphylococcus aureus ATCC 29213 after 16 to 20 hrs by broth microdilution method; assay type: functional; summary of the method: as §1
Staphylococcus aureus [6] = experiment: Antibacterial activity against methicillin-resistant Staphylococcus aureus isolate M1 after 16 to 20 hrs by broth microdilution method; assay type: functional; summary of the method: as §1
Enterobacteriaceae [7] = experiment: Antibacterial activity against NDM-1-producing Enterobacteriaceae isolate N3 after 16 to 20 hrs by broth microdilution method; assay type: functional; summary of the method: as §2
Staphylococcus aureus [8] = experiment: Antibacterial activity against methicillin-resistant Staphylococcus aureus isolate M3 after 16 to 20 hrs by broth microdilution method; assay type: functional; summary of the method: as §1
Staphylococcus aureus [9] = experiment: Antibacterial activity against methicillin-resistant Staphylococcus aureus isolate M7 after 16 to 20 hrs by broth microdilution method; assay type: functional; summary of the method: as §1
Enterococcus faecalis = experiment: Antibacterial activity against Enterococcus faecalis after 16 to 20 hrs by broth microdilution method; assay type: functional; summary of the method: as §2
Staphylococcus aureus [10] = experiment: Bactericidal activity against methicillin-resistant Staphylococcus aureus after 20 to 24 hrs in presence of 50% plasma by broth microdilution method; assay type: functional, organism-based
Summary of the method: (§3)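 MRSA at 10⁵ CFU/mL in 50% Mueller-Hinton broth plus 50% sheep serum, plasma or defibrinated whole blood. Serum and plasma were separated by centrifugation at 3,500 rpm for 10 min. Aqueous compound dilutions (512–4 µg/mL before mixing) were combined 1:3 with the suspension and incubated 20-24 h at 37 °C. Wells were plated on Mueller-Hinton agar for a further 20-24 h; MBC was taken as no colonies.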

[11] = Hemolytic activity in sheep RBC after 1 hr; assay type: ADME, cell-based, Ovis aries, Erythrocyte; settings: sheep red blood cells (erythrocytes)
Summary of the method: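 Sheep RBCs suspended at 5% in PBS; 150 µL added to 50 µL compound dilutions (5120 to 10 µg/mL series). Incubated 1 h at 37 °C, then centrifuged; supernatant absorbance read at 540 nm. Lysis (%) = (A−A0)/(Atotal−A0)×100, with untreated 5% RBC as A0 and 0.1% Triton X-100 as total.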

Klebsiella pneumoniae [12] = experiment: Antibacterial activity against carbapenemase-producing Klebsiella pneumoniae isolate K2 after 16 to 20 hrs by broth microdilution method; assay type: functional; summary of the method: as §2
Escherichia coli [13] = experiment: Induction of outer membrane permeabilization in Escherichia coli ATCC 25922 at 20 ug/ml measured every 2 mins for 12 mins by NPN staining based fluorescence assay; assay type: functional, organism-based
Summary of the method: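 Mid-log E. coli (~10^8 CFU/mL) in black plates pre-incubated about 40 min with NPN (10 µM, 50 µL). Baseline read 8 min (ex 350/em 420 nm), then compound added to 20 µg/mL final and fluorescence followed every 2 min for 12 min. Water-treated control.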

Klebsiella pneumoniae [14] = experiment: Antibacterial activity against carbapenemase-producing Klebsiella pneumoniae isolate K5 after 16 to 20 hrs by broth microdilution method; assay type: functional; summary of the method: as §2
Salmonella enterica = experiment: Antibacterial activity against Salmonella enterica after 16 to 20 hrs by broth microdilution method; assay type: functional; summary of the method: as §2
Escherichia coli [15] = experiment: Induction of inner membrane permeabilization in Escherichia coli ATCC 25922 at 20 ug/ml measured every 2 mins for 12 mins by propidium iodide staining based fluorescence assay; assay type: functional, organism-based
Summary of the method: (§4)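 Mid-log cells (~10^8 CFU/mL) pre-incubated with propidium iodide (10 µM, 50 µL), 30 min for S. aureus and 40 min for E. coli. Fluorescence (ex 535/em 617 nm) read for 8 min, then compound added to 20 µg/mL final and monitored every 2 min for 12 min. Water-treated control.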

Staphylococcus aureus [16] = experiment: Antibacterial activity against methicillin-resistant Staphylococcus aureus after 16 to 20 hrs by broth microdilution method; assay type: functional; summary of the method: as §1
Klebsiella pneumoniae [17] = experiment: Antibacterial activity against carbapenemase-producing Klebsiella pneumoniae isolate K7 after 16 to 20 hrs by broth microdilution method; assay type: functional; summary of the method: as §2
Staphylococcus aureus [18] = experiment: Bactericidal activity against methicillin-resistant Staphylococcus aureus after 20 to 24 hrs in presence of 50% blood by broth microdilution method; assay type: functional, organism-based; summary of the method: as §3
Staphylococcus aureus [19] = experiment: Induction of inner membrane permeabilization in Staphylococcus aureus ATCC 29213 at 20 ug/ml measured every 2 mins for 12 mins by propidium iodide staining based fluorescence assay; assay type: functional, organism-based; summary of the method: as §4
Klebsiella pneumoniae [20] = experiment: Antibacterial activity against carbapenemase-producing Klebsiella pneumoniae after 16 to 20 hrs by broth microdilution method; assay type: functional; summary of the method: as §2
Staphylococcus aureus [21] = experiment: Ratio of MBC for methicillin-resistant Staphylococcus aureus in presence of 50% blood to MBC for methicillin-resistant Staphylococcus aureus; assay type: functional; summary of the method: as §3
Klebsiella pneumoniae [22] = experiment: Antibacterial activity against carbapenemase-producing Klebsiella pneumoniae isolate K1 after 16 to 20 hrs by broth microdilution method; assay type: functional; summary of the method: as §2
Staphylococcus aureus [23] = experiment: Ratio of MBC for methicillin-resistant Staphylococcus aureus in presence of 50% serum to MBC for methicillin-resistant Staphylococcus aureus; assay type: functional; summary of the method: as §3
Staphylococcus aureus [24] = experiment: Bactericidal activity against methicillin-resistant Staphylococcus aureus after 20 to 24 hrs by broth microdilution method; assay type: functional
Summary of the method: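 For MBC, 20 µL from wells of the broth microdilution MIC plate showing little or no turbidity was plated on agar and incubated 20-24 h at 37 °C. MBC was the lowest concentration giving no colonies.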

Staphylococcus aureus [25] = experiment: Antibacterial activity against methicillin-resistant Staphylococcus aureus isolate M6 after 16 to 20 hrs by broth microdilution method; assay type: functional; summary of the method: as §1
Enterobacteriaceae [26] = experiment: Antibacterial activity against NDM-1-producing Enterobacteriaceae isolate N4 after 16 to 20 hrs by broth microdilution method; assay type: functional; summary of the method: as §2
Enterobacteriaceae [27] = experiment: Antibacterial activity against NDM-1-producing Enterobacteriaceae isolate N5 after 16 to 20 hrs by broth microdilution method; assay type: functional; summary of the method: as §2
Staphylococcus aureus [28] = experiment: Antibacterial activity against methicillin-resistant Staphylococcus aureus isolate M5 after 16 to 20 hrs by broth microdilution method; assay type: functional; summary of the method: as §1
Staphylococcus aureus [29] = experiment: Antibacterial activity against methicillin-resistant Staphylococcus aureus isolate M9 after 16 to 20 hrs by broth microdilution method; assay type: functional; summary of the method: as §1

SMILES	MIC (Staphylococcus aureus [1])	MIC (Klebsiella pneumoniae [2])	MIC (Staphylococcus aureus [3])	MIC (Staphylococcus aureus [4])	MIC (Staphylococcus aureus [5])	MIC (Staphylococcus aureus [6])	MIC (Enterobacteriaceae [7])	MIC (Staphylococcus aureus [8])	MIC (Staphylococcus aureus [9])	MIC (Enterococcus faecalis)	Activity (Staphylococcus aureus [10])	HC50 at 1 h [11]	MIC (Klebsiella pneumoniae [12])	Activity (Escherichia coli [13])	MIC (Klebsiella pneumoniae [14])	MIC (Salmonella enterica)	Activity (Escherichia coli [15])	MIC (Staphylococcus aureus [16])	MIC (Klebsiella pneumoniae [17])	Activity (Staphylococcus aureus [18])	other results
CCCCCCCCCCN(CCCCCCCCCC)C(=O)[C@@H](N)CCCCN.Cl.Cl	2 µg/mL	2 µg/mL	1 µg/mL	1 µg/mL	4 µg/mL	1 µg/mL	4 µg/mL	2 µg/mL	1 µg/mL	2 µg/mL	Active	98 µg/mL	4 µg/mL	Active	4 µg/mL	2 µg/mL	Active	1 µg/mL	4 µg/mL	inactive	Activity (Staphylococcus aureus [19]): Active; MIC (Klebsiella pneumoniae [20]): 2 µg/mL; Ratio (Staphylococcus aureus [21]): 8 - 16; MIC (Klebsiella pneumoniae [22]): 4 µg/mL; Ratio (Staphylococcus aureus [23]): 1 - 2; MBC (Staphylococcus aureus [24]): 4 to 8 µg/mL; MIC (Staphylococcus aureus [25]): 1 µg/mL; MIC (Enterobacteriaceae [26]): 4 µg/mL; MIC (Enterobacteriaceae [27]): 4 µg/mL; MIC (Staphylococcus aureus [28]): 2 µg/mL; MIC (Staphylococcus aureus [29]): 1 µg/mL
CCCCCCCCCN(CCCCCCCCC)C(=O)[C@@H](N)CCCCN.Cl.Cl	2 µg/mL	2 µg/mL	1 µg/mL	1 µg/mL	1 µg/mL	1 µg/mL	2 µg/mL	1 µg/mL	1 µg/mL	1 µg/mL	Active	133 µg/mL	2 µg/mL	Active	2 µg/mL	2 µg/mL	Active	0.5 µg/mL	2 µg/mL	inactive	Activity (Staphylococcus aureus [19]): Active; MIC (Klebsiella pneumoniae [20]): 2 µg/mL; Ratio (Staphylococcus aureus [21]): 8 - 16; MIC (Klebsiella pneumoniae [22]): 2 µg/mL; Ratio (Staphylococcus aureus [23]): 1 - 2; MBC (Staphylococcus aureus [24]): 4 to 8 µg/mL; MIC (Staphylococcus aureus [25]): 1 µg/mL; MIC (Enterobacteriaceae [26]): 2 µg/mL; MIC (Enterobacteriaceae [27]): 2 µg/mL; MIC (Staphylococcus aureus [28]): 1 µg/mL; MIC (Staphylococcus aureus [29]): 1 µg/mL
CCCCCCCCN(CCCCCCCC)C(=O)[C@@H](N)CCCN=C(N)N.Cl.Cl.Cl	1 µg/mL	4 µg/mL	1 µg/mL	1 µg/mL	1 µg/mL	1 µg/mL	8 µg/mL	0.5 µg/mL	0.5 µg/mL	2 µg/mL	Active	124 µg/mL	4 µg/mL	Active	8 µg/mL	8 µg/mL	Active	0.5 µg/mL	8 µg/mL	inactive	Activity (Staphylococcus aureus [19]): Active; MIC (Klebsiella pneumoniae [20]): 4 µg/mL; Ratio (Staphylococcus aureus [21]): 8 - 16; MIC (Klebsiella pneumoniae [22]): 8 µg/mL; Ratio (Staphylococcus aureus [23]): 1 - 2; MBC (Staphylococcus aureus [24]): 4 to 8 µg/mL; MIC (Staphylococcus aureus [25]): 0.5 µg/mL; MIC (Enterobacteriaceae [26]): 8 µg/mL; MIC (Enterobacteriaceae [27]): 4 µg/mL; MIC (Staphylococcus aureus [28]): 1 µg/mL; MIC (Staphylococcus aureus [29]): 1 µg/mL
